Assay outcomes as filed in PubChem.
Compounds with a hit are over-represented: about 1.6% of the library has one in this group of screens.
MBD2 inh: blocks human MBD2 binding to methylated DNA | AID 686964 | TR-FRET, MBD2 binding to methylated oligonucleotide | Q9UBB5 | hit rate 0.31% among 370,000 | inhibition, % at 4.4 µM; in the data active = inhibition above about 13%
UHRF1 MBD2 ctr: UHRF1 methyl-DNA binding inhibition; Q96T88; UHRF1 binding to methylated oligo, TR-FRET; inhibition, % at 4.4 µM; hit rate 0.75% among 370,000;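 note: UHRF1 SRA domain binding a hemimethylated CpG hairpin DNA probe; 0% = median of test compound wells and 100% = reference inhibitor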
Target sequence (Q96T88 whole entry, looked up, the tested form may be a part): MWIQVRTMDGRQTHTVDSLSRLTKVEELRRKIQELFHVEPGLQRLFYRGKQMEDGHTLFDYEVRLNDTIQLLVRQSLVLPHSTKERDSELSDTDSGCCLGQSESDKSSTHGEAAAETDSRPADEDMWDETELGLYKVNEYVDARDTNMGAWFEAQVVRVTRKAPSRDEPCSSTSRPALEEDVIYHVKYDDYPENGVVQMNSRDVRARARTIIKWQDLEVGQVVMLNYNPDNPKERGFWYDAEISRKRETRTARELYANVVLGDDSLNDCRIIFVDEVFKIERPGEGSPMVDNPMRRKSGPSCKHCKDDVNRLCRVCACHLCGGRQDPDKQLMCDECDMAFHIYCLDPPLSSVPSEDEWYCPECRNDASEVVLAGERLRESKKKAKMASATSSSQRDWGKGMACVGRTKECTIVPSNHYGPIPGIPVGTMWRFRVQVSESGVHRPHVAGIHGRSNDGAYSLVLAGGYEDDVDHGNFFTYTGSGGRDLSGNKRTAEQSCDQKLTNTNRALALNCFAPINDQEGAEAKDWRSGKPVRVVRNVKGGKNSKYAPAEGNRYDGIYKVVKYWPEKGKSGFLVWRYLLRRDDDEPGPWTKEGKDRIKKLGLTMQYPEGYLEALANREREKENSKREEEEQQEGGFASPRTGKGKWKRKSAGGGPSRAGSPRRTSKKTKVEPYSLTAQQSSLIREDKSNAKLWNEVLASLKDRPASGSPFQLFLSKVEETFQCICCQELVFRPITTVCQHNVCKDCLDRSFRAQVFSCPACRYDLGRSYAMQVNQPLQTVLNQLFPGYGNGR
TDP2 inh: TDP2 (human) inhibition, absorbance primary screen; O95551; recombinant TDP2, T5PNP hydrolysis, p-nitrophenol absorbance 415 nm; inhibition, % at 12.8 µM; hit rate 0.34% among 370,000; AID 720702;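 active = inhibition above the mean of all tested compounds plus 3 SD, set per campaign, cut at about 25% in these data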;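 note: 0% = DMSO with enzyme and 100% = buffer with substrate but no TDP2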
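Read-out basis: percent inhibition. System: recombinant human TDP2. Buffer or medium: Mg2+-containing Tris-HCl buffer, pH 7.5. Repeats: single replicate. Timing: reaction 2 h, 37 °C. Benchmarks: high control without enzyme, low control DMSO plus TDP2. Probe or stimulus: 5 mM T5PNP. Doses: 12.8 µM only. Measured by: epi absorbance of p-nitrophenol freed from T5PNP by hydrolysis.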
LEDGF integ inh: blocks HIV-1 LEDGF/p75-dependent DNA integration | inhibition, % at 3.7 µM | hit rate 0.64% among 370,000 | TR-FRET IN-LEDGF/p75 DNA integration, Eu/Cy5 | AID 743269;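 active = inhibition above the screen-wide mean plus 3 SD, cut at about 13% in these data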;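 note: signal is the Cy5 over europium emission ratio at 671 and 618 nm; 0% = plate median of compound wells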
UHRF1 ctr MBD2: counter-screen for MBD2 inhibitors: human UHRF1 methylated DNA binding inhibitors; UHRF1 binding to methylated oligonucleotide, TR-FRET; AID 720530; hit rate 25% among 1,000; shares compounds with MBD2 inh; inhibition, % at 4.4 µM;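 note: UHRF1 SRA domain binding a labeled hemimethylated CpG hairpin DNA; 0% = vehicle only and 100% = reference inhibitor with vehicle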
MBD2 DBD conf: confirmation of human MBD2-DBD methylated oligonucleotide binding inhibitors. shares compounds with MBD2 inh. TR-FRET MBD2-DBD binding to methylated oligonucleotide. inhibition, % at 4.4 µM. hit rate 26% among 1,000; in the data active = inhibition above about 14%
TDP2 inh conf: human TDP2 inhibition, confirmation | hit rate 22% among 1,100 | inhibition, % at 12.8 µM | shares compounds with TDP2 inh | recombinant human TDP2, absorbance read-out; in the data active = inhibition above about 25%;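 note: 0% = vehicle with enzyme and 100% = no enzyme buffer only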
IN multimer act: activates HIV-1 integrase multimerization in LEDGF counter-screen | shares compounds with LEDGF integ inh | TR-FRET HIV-1 integrase multimerization, biochemical | activation, % at 7.7 µM | hit rate 17% among 2,000 | AID 1053131; in the data active = activation above about 8.9%
TRFRET interf: TR-FRET optical interference, LEDGF/p75 integration counter-screen. shares compounds with LEDGF integ inh. TR-FRET optical interference counterscreen, HIV-1 IN multimerization. inhibition, % at 7.7 µM. 2,000 tested, under 10 active;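 active = inhibition above the mean over all tested compounds plus 3 SD, which no compound reached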;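 note: 0% = integrase with antibodies and DMSO and 100% = antibodies without integrase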
LEDGF integ conf: LEDGF/p75-dependent HIV-1 integration inhibition, confirmation; shares compounds with LEDGF integ inh; TR-FRET LEDGF/p75-dependent HIV-1 integration, biochemical; inhibition, % at 3.7 µM; hit rate 36% among 2,000; AID 1053136; in the data active = inhibition above about 14%
The depositor's hits bear a star; / = not tested or not shown. Cut-off read from the data, not from the text of the source, unless noted: active = inhibition above about 21%; inactive = the rest.

SMILES	MBD2 inh	UHRF1 MBD2 ctr	TDP2 inh	LEDGF integ inh	TDP2 inh conf	others
Cc1ccc(Br)cc1S(=O)(=O)Nc1cccnc1	18*	36*	9	11	/	UHRF1 ctr MBD2=2;MBD2 DBD conf=4
CCC(c1nnc(SCC(=O)N2CC3(C)CC2CC(C)(C)C3)o1)N(C)C (stereo not given)	1	-2	7	-3	/
Cc1c(N)cc(N)cc1C(=O)O	26*	73*	31*	74*	6	UHRF1 ctr MBD2=1;MBD2 DBD conf=-2;IN multimer act=6;TRFRET interf=-30;LEDGF integ conf=1
CC(C)c1nnc(NC(=O)CCC2CCCCC2)s1	4	0	-6	-5	/
CN=C(Nc1ccc(Cl)cc1)c1ccc(C(F)(F)F)cc1	-3	2	-8	2	/
CN(C)C(CNc1ccc(C(N)=O)cc1[N+](=O)[O-])c1ccccc1 (stereo not given)	-12	-12	10	2	/
COc1cccc(N2CC(C(=O)Nc3nnc(SCC(=O)N4CCOCC4)s3)CC2=O)c1 (stereo not given)	1	0	-2	-2	/
COc1ccc2nc(-c3ccco3)c(-c3ccco3)nc2c1	20*	78*	15	65*	/	UHRF1 ctr MBD2=25*;MBD2 DBD conf=10;IN multimer act=5;TRFRET interf=-28;LEDGF integ conf=50*
Cc1ccc2c(c1)C1CS(=O)(=O)N(C3CCCC3)C(=O)N1C2 (stereo not given)	-5	-1	-3	1	/
CC(=O)N1CCn2c3c(c(=O)c4cc(C)ccc42)CCC31 (stereo not given)	-7	-1	34*	20*	50*	IN multimer act=0;TRFRET interf=-1;LEDGF integ conf=23*
O=C(c1cc(=O)c2ccccc2o1)N(Cc1ccccc1)C1CCS(=O)(=O)C1 (stereo not given)	-5	-1	6	-2	/
COc1ccc(CNC(=O)c2cccc3c2C(=O)N(CC2CCCO2)C3)cc1 (stereo not given)	32*	3	-11	8	/	UHRF1 ctr MBD2=6;MBD2 DBD conf=3
CCCCn1c(NC(=O)c2ccccc2)c(C#N)c2nc3ccccc3nc21	24*	18	84*	6	85*	UHRF1 ctr MBD2=-1;MBD2 DBD conf=17*
Fc1ccc(/C=N/Nc2nn[nH]n2)cc1	7	-1	-3	3	/
COc1cccc(OC(=O)c2cc3ccccc3oc2=O)c1	2	-4	-2	2	/
COc1ccccc1Cc1c(-c2ccc(OC)c(OC)c2)nc2cc(C)c(Br)c(C)n12	19*	26*	33*	18*	2	UHRF1 ctr MBD2=-1;MBD2 DBD conf=3;IN multimer act=0;TRFRET interf=1;LEDGF integ conf=-7
Cc1onc(-c2ccccc2Cl)c1C(=O)NCc1ccco1	26*	41*	-6	44*	/	UHRF1 ctr MBD2=19;MBD2 DBD conf=14*;IN multimer act=10*;TRFRET interf=-50;LEDGF integ conf=30*
Cc1cccn2c(=O)c3cc(C#N)c(=NC(=O)c4ccccc4)n(Cc4ccco4)c3nc12	0	6	-14	16*	/	IN multimer act=-3;TRFRET interf=15;LEDGF integ conf=26*
CSc1nc(N(CCO)CCO)c2sc3nc(-c4ccco4)c4c(c3c2n1)CCC4	18*	24*	1	16*	/	UHRF1 ctr MBD2=31*;MBD2 DBD conf=36*;IN multimer act=12*;TRFRET interf=-60;LEDGF integ conf=53*
O=C1NCC(Nc2ccccc2Cl)C(=O)N1 (stereo not given)	1	-1	0	1	/
Nc1nc(SCC(=O)N2CCN(c3ccc(F)cc3)CC2)n[nH]1	48*	1	-6	3	/	UHRF1 ctr MBD2=4;MBD2 DBD conf=3
CCOC(=O)c1ccc(NC(=O)CSCc2ccco2)cc1	1	1	-4	3	/
N#CC1C(=O)Nc2cccnc21 (stereo not given)	-8	3	66*	27*	3	IN multimer act=3;TRFRET interf=-11;LEDGF integ conf=5
O=C(O)c1ccc(N/N=C/C2=C(N3CCOCC3)C(=C\c3ccccc3)/CC2)cc1	19*	51*	21	54*	/	UHRF1 ctr MBD2=2;MBD2 DBD conf=6;IN multimer act=2;TRFRET interf=-8;LEDGF integ conf=17*
